Columns and labels:
[1] = species: Mus musculus; assay: animal or person; format: functional; settings: 0.5 h, read-out: MED
[2] = species: Mus musculus; format: functional
[3] = species: Mus musculus; assay: Protective activity against Maximal Electroshock seizures(MES) at 60 min was determined; format: functional; settings: 1 h
[4] = system: Mus musculus; assay: The compound was tested for Ataxia(ATAX) by the inverted screen test, after intraperitoneal administration at 120 min; format: functional; settings: ip, 2 h
[5] = species: Mus musculus; assay: Protective activity against Maximal Electroshock seizures(MES) in mice was determined at 90 min; format: functional; settings: 1.5 h
[6] = system: Mus musculus; assay: The compound was tested for Ataxia(ATAX) by the inverted screen test after (ip) administration at 120 min; format: functional; settings: 2 h
[7] = species: Mus musculus; assay: Protective activity was determined against Maximal Electroshock seizures(MES) in mouse at 30 min; format: functional; settings: 0.5 h
Method in brief: (§1)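 Male Swiss-Webster mice (25–32 g, fed) were dosed orally, with the compound in water or in a 0.2% (hydroxymethyl)cellulose suspension and doses calculated as free base. Absence of tonic hind-limb extension counted as protection. Ten mice per dose were used, giving an ED50 with 95% confidence interval.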

[8] = species: Mus musculus; assay: The compound was tested for protective activity against Maximal Electroshock seizures(MES) at 60 min in mice; format: functional; settings: 1 h
[9] = system: Mus musculus; assay: The compound was tested for Ataxia(ATAX) by the inverted screen test, after intraperitoneal administration at 120 min in mice; format: functional; settings: ip, 2 h
[10] = system: Mus musculus; assay: The compound was tested for Ataxia(ATAX) by the inverted screen test, after oral administration in mouse at 60 min; format: functional; settings: 1 h
Method in brief: (§2)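 Mice were dosed orally, with doses calculated as free base. They were placed on an inverted square of wire mesh, and falling off was scored as impairment. Ten mice per dose were tested at the stated time, giving an ED50 with 95% confidence interval.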

[11] = species: Rattus norvegicus; assay: Protective activity was determined against Maximal Electroshock seizures(MES) in rat at 60 min; format: functional; settings: 1 h
Method in brief: (§3)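 Rats were dosed orally and tested against maximal electroshock, with the test time after dosing given per line. Doses were calculated as free base. ED50 is reported with 95% confidence interval.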

[12] = system: Rattus norvegicus; assay: The compound was tested for Ataxia(ATAX) by the inverted screen test, after oral administration in rat at 240 min; settings: 4 h
[13] = species: Mus musculus; assay: Protective activity was determined against Maximal Electroshock seizures(MES) in mouse at 120 min; format: functional; settings: 2 h
Method in brief: as §1

[14] = system: Mus musculus; assay: The compound was tested for Ataxia(ATAX) by the inverted screen test, after oral administration in mouse at 120 min; format: functional; settings: 2 h
Method in brief: as §2

[15] = species: Rattus norvegicus; assay: Protective activity was determined against Maximal Electroshock seizures(MES) in rat at 30 min; format: functional; settings: 0.5 h
Method in brief: as §3

| SMILES | minimal effective dose [1] | MAD [2] | further results |
| --- | --- | --- | --- |
| N#Cc1ccccc1NC(=O)Nc1ccncc1 | > 300 mg/kg | 100 mg/kg | – |
| O=C(Nc1ccncc1)Nc1ccccc1C(F)(F)F | 100 mg/kg | 300 mg/kg | – |
| O=C(Nc1ccncc1)Nc1ccccc1Br | 100 mg/kg | >300 mg/kg | – |
| Cc1ccc(NC(=O)Nc2ccncc2)cc1 | > 300 mg/kg | 100 mg/kg | – |
| Cc1cccc(Cl)c1NC(=O)Nc1c(C)cccc1Cl | > 300 mg/kg | >300 mg/kg | – |
| Cc1cccc(Cl)c1NC(=O)Nc1cccnc1 | 100 mg/kg | 300 mg/kg | – |
| Cc1cccc(C)c1NC(=O)Nc1ccc([N+](=O)[O-])cc1 | > 300 mg/kg | >300 mg/kg | – |
| O=C(Nc1ccccn1)Nc1c(Cl)cccc1Cl | > 300 mg/kg | 100 mg/kg | – |
| O=C(Nc1ccncc1)Nc1ccc(F)cc1 | 300 mg/kg | 300 mg/kg | – |
| O=C(Nc1ccncc1)Nc1ccc(Oc2ccccc2)cc1 | > 300 mg/kg | >300 mg/kg | – |
| Cc1cc(C)c(NC(=O)Nc2ccncc2)c(Cl)c1 | 100 mg/kg | >300 mg/kg | – |
| CCOC(=O)c1ccccc1NC(=O)Nc1ccncc1 | 300 mg/kg | >300 mg/kg | – |
| Cc1cccc(C)c1NC(=O)N1CCN(C)CC1 | 100 mg/kg | 300 mg/kg | – |
| Cc1cc(NC(=O)Nc2c(C)cccc2Cl)ccn1 | 30 mg/kg | 100 mg/kg | – |
| O=C(Nc1ccncc1)Nc1ccccc1[N+](=O)[O-] | 300 mg/kg | >300 mg/kg | – |
| CC(C)c1cccc(C(C)C)c1NC(=O)Nc1ccncc1 | > 300 mg/kg | >300 mg/kg | – |
| COc1ccccc1NC(=O)Nc1ccncc1 | 100 mg/kg | >300 mg/kg | – |
| CC(C)c1ccccc1NC(=O)Nc1ccncc1 | 100 mg/kg | 300 mg/kg | – |
| Cc1c(Cl)cccc1NC(=O)Nc1ccncc1 | > 300 mg/kg | >300 mg/kg | – |

| SMILES | minimal effective dose [1] | MAD [2] | further results |
| --- | --- | --- | --- |
| CC(C)c1ccc(NC(=O)Nc2ccncc2)cc1 | > 300 mg/kg | >300 mg/kg | – |
| CC(=O)c1ccc(NC(=O)Nc2ccncc2)cc1 | > 300 mg/kg | >300 mg/kg | – |
| O=C(Nc1ccncc1)Nc1cccc(C(F)(F)F)c1 | > 300 mg/kg | >300 mg/kg | – |
| O=C(Nc1ccncc1)Nc1cccc([N+](=O)[O-])c1 | > 300 mg/kg | >300 mg/kg | – |
| O=C(Nc1ccncc1)Nc1c(Cl)cc(Cl)cc1Cl | 300 mg/kg | 300 mg/kg | – |
| O=C(Nc1ccncc1)Nc1ccc(Cl)cc1 | > 300 mg/kg | >300 mg/kg | – |
| Nc1ccc(NC(=O)Nc2ccncc2)cc1 | > 300 mg/kg | 300 mg/kg | – |
| O=C(Nc1ccncc1)Nc1ccccc1F | 100 mg/kg | 100 mg/kg | – |
| O=C(Nc1ccncc1)Nc1ccc(I)cc1 | > 300 mg/kg | >300 mg/kg | – |
| CCOC(=O)c1ccc(NC(=O)Nc2ccncc2)cc1 | > 300 mg/kg | >300 mg/kg | – |
| O=C(Nc1ccccc1)Nc1ccncc1 | 100 mg/kg | 300 mg/kg | – |
| Cc1cccc(C)c1NC(=O)Nc1ccccn1 | 300 mg/kg | >300 mg/kg | – |
| O=C(Nc1ccncc1)Nc1c(Cl)cccc1CO | > 300 mg/kg | 300 mg/kg | – |
| Cc1cccc(Cl)c1NC(N)=O | 100 mg/kg | 300 mg/kg | – |
| Cc1cccc(Cl)c1NC(=O)NCc1ccncc1 | > 300 mg/kg | >300 mg/kg | – |
| CN(C)c1ccccc1NC(=O)Nc1ccncc1 | 100 mg/kg | 100 mg/kg | – |
| O=C(Nc1ccncc1)Nc1ccccc1O | > 300 mg/kg | >300 mg/kg | – |
| Cc1ccccc1NC(=O)Nc1ccncc1 | 100 mg/kg | >300 mg/kg | – |
| O=C(Nc1ccncc1)Nc1c(Cl)cccc1Cl | 100 mg/kg | >300 mg/kg | ED50 [3]: 30 mg/kg; ED50 [4]: 293 mg/kg |

| SMILES | minimal effective dose [1] | MAD [2] | further results |
| --- | --- | --- | --- |
| O=C(Nc1ccncc1)Nc1ccc(Cl)cc1Cl | > 300 mg/kg | >300 mg/kg | – |
| O=C(Nc1ccncc1)Nc1ccccc1Cl | 100 mg/kg | >300 mg/kg | – |
| Cc1cc(C)c(NC(=O)Nc2ccncc2)c(C)c1 | 30 mg/kg | 300 mg/kg | – |
| CC(C)NC(=O)Nc1ccncc1 | 300 mg/kg | 300 mg/kg | – |
| Cc1cccc(C)c1NC(=O)Nc1ccncc1 | 30 mg/kg | 100 mg/kg | ED50 [5]: 21 mg/kg; ED50 [6]: 138 mg/kg |
| O=C(Nc1ccncc1)Nc1ccccc1C(=O)O | > 300 mg/kg | >300 mg/kg | – |
| COc1cc(C)c(NC(=O)Nc2ccncc2)c(C)c1 | > 300 mg/kg | >300 mg/kg | – |
| O=C(Nc1ccncc1)Nc1c(Cl)cccc1C(F)(F)F | 100 mg/kg | 300 mg/kg | – |
| Cc1cccc(C)c1NC(=O)Nc1cccnc1 | 100 mg/kg | 300 mg/kg | – |
| Cc1cccc(NC(=O)Nc2ccncc2)c1 | > 300 mg/kg | >300 mg/kg | – |
| Cc1cccc(Cl)c1NC(=O)Nc1ccccn1 | 100 mg/kg | >300 mg/kg | – |
| CCc1cccc(CC)c1NC(=O)Nc1ccncc1 | 30 mg/kg | 100 mg/kg | – |
| Nc1ccccc1NC(=O)Nc1ccncc1 | > 300 mg/kg | >300 mg/kg | – |
| Cc1cccc(Cl)c1NC(=O)Nc1ccncc1 | 30 mg/kg | 300 mg/kg | ED50 [7]: 14 mg/kg; ED50 [8]: 46 mg/kg; ED50 [9]: 251 mg/kg; ED50 [10]: 210 mg/kg; ED50 [11]: 9.2 mg/kg; ED50 [12]: 408 mg/kg |
| O=C(Nc1cccnc1)Nc1c(Cl)cccc1Cl | > 300 mg/kg | 300 mg/kg | – |
| Cc1ccc(NC(=O)Nc2ccncc2)c(C)c1 | > 300 mg/kg | >300 mg/kg | – |
| O=C(Nc1ccncc1)Nc1ccccc1OCc1ccccc1 | > 300 mg/kg | 30 mg/kg | – |
| O=C(Nc1ccncc1)Nc1ccc([N+](=O)[O-])cc1 | > 300 mg/kg | >300 mg/kg | – |
| O=C1NC(=O)C(c2ccccc2)(c2ccccc2)N1 [PHENYTOIN] | – | – | ED50 [13]: 8.3 mg/kg; ED50 [14]: 78 mg/kg; ED50 [15]: 30 mg/kg; ED50 [12]: > 300 mg/kg |

— ChEMBL document CHEMBL1124707, “N-phenyl-N'-pyridinylureas as anticonvulsant agents” (1990)
